The source of these data is ChEMBL document CHEMBL1158558, “Design of potential reverse transcriptase inhibitor containing Isatin nucleus using molecular modeling studies” (Bioorg Med Chem, 2010).

In this test the target is Human immunodeficiency virus type 1 reverse transcriptase (Human immunodeficiency virus 1) (UniProt Q72547). Description: Inhibition of HIV1 RT after 1 hr by ELISA relative to control. Also noted: concentration or dose not given beside the values. The note with it: concentration not given here. An outline of the steps:
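RT inhibitors, diluted in lysis buffer, were mixed with reaction mixture and incubated 1 h at 37 °C. Samples were then transferred to microplate modules for 1 h at 37 °C and washed. Anti-DIG-POD (200 mU/ml) was added for 1 h at 37 °C, then washed again. ABTS substrate was developed at 15–25 °C for 10–30 min, and absorbance was read at 405 nm.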
Turning to `Cc1ccc2c(c1)/C(=N/n1cnnc1)C(=O)N2CN(C)C`, the inhibition is 69.1%. The result for `Cc1ccc2c(c1)/C(=N/n1cnnc1)C(=O)N2CN1CCOCC1` reads 84.1%; that for `Cc1ccc2c(c1)/C(=N/n1cnnc1)C(=O)N2CN1CCCCC1`, 89%; that for `Cc1ccc2c(c1)/C(=N/n1cnnc1)C(=O)N2CN1CCNCC1`, 90.9%. The same measure for `CNc1ccc(CN2C(=O)/C(=N\n3cnnc3)c3cc(C)ccc32)cc1`: 0%.
